From ChEMBL document CHEMBL1649391, “A systematic protocol for the characterization of Hsp90 modulators” (Bioorg Med Chem, 2011) come the findings set out here.

Assay [1] has as its target T1, Heat shock protein HSP 90 (Oryctolagus cuniculus) (UniProt P11500).
T1 sequence (whole entry): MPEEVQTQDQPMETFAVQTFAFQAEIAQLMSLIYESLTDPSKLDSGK
Description: Modulation proteolytic fingerprint of HSP90 in rabbit reticulocyte lysates at 10 uM after 5 mins by SDS-PAGE analysis in presence of 125 ug/ml of trypsin. The gist of the method:
(§1)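 TnT rabbit reticulocyte lysate (50% v/v) with an ATP-regenerating system (10 mM creatine phosphate, 20 units/mL creatine phosphokinase) and 75 mM KCl. Drug or vehicle was added for 5 min at 37 °C, then the mix was chilled. TPCK-trypsin (0, 50 or 125 μg/ml) was added on ice for 6 min. Reactions were stopped by boiling in SDS sample buffer, then run on SDS-PAGE and Western blotted with antibodies to the Hsp90 N-terminus and C-terminus.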

For assay [2], the target named is Heat shock protein HSP 90-beta (Homo sapiens) (UniProt P08238). Description: Inhibition of HSP90 in human MCF7 cells assessed as degradation of Hsp70 protein up to 50 uM after 48 hrs by Western blotting. Format: cell-based. In short, it runs like this: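 MCF-7 cells were grown in DMEM/F-12 with nonessential amino acids, 2 mM glutamine, penicillin/streptomycin and 10% FBS at 37 °C and 5% CO2. Cells were seeded at 1×10⁶ per dish and left to attach overnight. They were then exposed to varying compound concentrations for 48 h, harvested, and Western blotted for Hsp90 client proteins and Hsp70.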
(In western blotting, separated proteins are transferred to a membrane and probed.)

Assay [3] concerns the target Heat shock protein HSP 90-alpha (Homo sapiens) (UniProt P07900). Description: Inhibition of human HSP90alpha expressed in yeast PP30 cells co-expressing HSF-lacZ reporter assessed as inhibition of heat stress-induced response at 100 uM after 3 hrs. The assay is classed as cell-based. In short, it runs like this:
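Yeast PP30 carrying human Hsp90α as its sole Hsp90 was transformed with a 3×HSE-lacZ reporter and grown at 30 °C in uracil-dropout 2% glucose medium to 2–3×10⁶ cells/ml. Cells were treated with compound, then heat-shocked for 1 h at 39 °C. In lysates, β-galactosidase was read with ONPG in buffer Z pH 7.0 at 30 °C, stopped with Na2CO3, read at OD420 and normalized to protein.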

Assay [4] has as its system LNCaP. Description: Ratio of compound IC50 to KU135 IC50 for human LNCAP cells. The assay is classed as functional.
The nature of assay [5]: Ratio of compound IC50 to KU135 IC50 for human LNCaP-LN3 cells. Format: functional.
Assay [6] has as its target T1, Heat shock protein HSP 90 (Oryctolagus cuniculus). Description: Modulation proteolytic fingerprint of HSP90 in rabbit reticulocyte lysates at 20 uM after 5 mins by SDS-PAGE analysis in presence of 125 ug/ml of trypsin. In short, it runs like this: as §1
The subject of assay [7] is LNCaP. Description: Antiproliferative activity against human LNCAP cells. Format: functional, cell-based.
For assay [8], the target named is Heat shock protein HSP 90-beta (Homo sapiens) (UniProt P08238). Description: Inhibition of HSP90 binding to Cdc37 in human SKBR-3 cells by Western blotting. Format: cell-based. In short, it runs like this: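 SKBr-3 cells were treated for 24 h at 0–10 μM. Cells were lysed in NP-40/molybdate Tris buffer pH 7.4 for 2 h at 4 °C, then centrifuged. Lysate protein (500 μg) was immunoprecipitated with anti-Hsp90 for 2 h, then with protein G agarose overnight at 4 °C. Washed precipitates were immunoblotted for Hsp90 and Cdc37.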

Assay [9] has the same target. Description: Displacement of geldanamycin bound sepharose from HSP90 after 5 mins by affinity chromatography analysis. In short, it runs like this:
(§2)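 Lysate with the ATP-regenerating mix was preincubated for 5 min at 37 °C, then loaded onto novobiocin-epoxy-sepharose or onto geldanamycin-derivatized AffiGel beads blocked with BSA. Columns were washed with 20 volumes of buffer containing 0.15 M NaCl. Bound Hsp90 was eluted with a linear 0–5 mM compound gradient in the dark at 4 °C. Eluates were run on 12.5% SDS-PAGE and immunoblotted for Hsp90.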

Assay [10] has the same target. Description: Displacement of novobiocin bound sepharose from HSP90 after 5 mins by affinity chromatography analysis. In short, it runs like this: as §2

Each structure is given as a SMILES string. Calls of active or inactive are those of the source. The rule behind the calls is not given here.

Heat shock protein HSP 90-beta (Homo sapiens), sequence (P08238 whole entry): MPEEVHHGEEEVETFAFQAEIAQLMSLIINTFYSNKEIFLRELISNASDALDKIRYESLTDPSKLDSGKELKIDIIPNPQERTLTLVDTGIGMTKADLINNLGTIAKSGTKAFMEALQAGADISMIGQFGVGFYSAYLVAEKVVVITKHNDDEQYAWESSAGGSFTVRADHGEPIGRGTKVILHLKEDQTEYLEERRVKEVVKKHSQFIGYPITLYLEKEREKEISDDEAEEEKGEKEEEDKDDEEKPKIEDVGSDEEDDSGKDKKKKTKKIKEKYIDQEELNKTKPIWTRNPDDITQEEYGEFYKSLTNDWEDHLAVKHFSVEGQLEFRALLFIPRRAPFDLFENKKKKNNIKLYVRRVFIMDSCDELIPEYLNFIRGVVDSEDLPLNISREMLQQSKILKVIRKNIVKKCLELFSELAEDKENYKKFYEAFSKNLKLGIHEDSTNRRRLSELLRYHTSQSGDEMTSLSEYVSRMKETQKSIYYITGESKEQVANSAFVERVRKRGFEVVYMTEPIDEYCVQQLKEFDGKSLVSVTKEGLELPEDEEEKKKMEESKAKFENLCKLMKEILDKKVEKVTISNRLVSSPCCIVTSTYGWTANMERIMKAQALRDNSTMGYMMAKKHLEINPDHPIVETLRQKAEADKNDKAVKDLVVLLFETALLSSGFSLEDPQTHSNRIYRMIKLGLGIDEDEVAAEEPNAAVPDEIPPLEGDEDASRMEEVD

As for `CO[C@@H]1[C@@H](O)[C@@H](O)[C@H](Oc2ccc3cc(NC(=O)CCCCCCC(=O)Nc4cc5ccc(O[C@H]6OC(C)(C)[C@@H](OC)[C@H](O)[C@@H]6O)cc5oc4=O)c(=O)oc3c2C)OC1(C)C`, the outcome in assay [1] was Active. Besides, the outcome in [2] was inactive.

As to `CO[C@@H]1[C@@H](O)[C@@H](O)[C@H](Oc2ccc3cc(NC(C)=O)c(=O)oc3c2)OC1(C)C`, in [1], the result was Active. In addition, the result in assay [2] was inactive.

With `COc1cccc(-c2cc(C(=O)Nc3cc4cc(OC)c(OC(C)=O)c(C)c4oc3=O)ccc2OC)c1`, the result in assay [1] and in [3] was Active. The “Ratio IC50” value (in the assay with LNCaP [4]; in assay [5]) was 1000 in each case. In addition, the outcome in assay [2] was inactive.

On to `CC1=C(O)C(=O)C=C2C1=CC=C1[C@@]2(C)CC[C@@]2(C)[C@@H]3C[C@](C)(C(=O)O)CC[C@]3(C)CC[C@]12C`, for which the outcome (in assay [2]; in the assay with LNCaP [7]) was inactive. The result in assay [6] and in [9] was Active. Moreover, the Activity entry in assay [8] was “Dose-dependent effect”.

In the case of `CO[C@@H]1[C@@H](O)[C@@H](O)[C@H](Oc2ccc3cc(NC(C)=O)c(=O)oc3c2C)OC1(C)C`, the outcome in assay [1] was Active. The result in assay [2] was inactive.

In the case of `COc1cccc(-c2cc(C(=O)Nc3cc4ccc(O[C@@H]5OC(C)(C)[C@H](OC)[C@@H](O)[C@H]5O)c(OC)c4oc3=O)ccc2OC)c1`, the result in assay [1] was Active. In addition, the outcome (in assay [2]; in the assay on LNCaP [7]) was inactive.

What is called IC50 is the concentration needed to halve the response being measured. High values mean weaker potency, low ones greater potency. For `CO[C@@H]1[C@@H](OC(N)=O)[C@@H](O)[C@H](Oc2ccc3c(O)c(NC(=O)c4ccc(O)c(CC=C(C)C)c4)c(=O)oc3c2C)OC1(C)C` [NOVOBIOCIN], the result in [1] and in assay [3] was Active. Besides, the outcome in assay [2] and in assay [10] was inactive. Moreover, the IC50 in the assay with LNCaP [7] stood at 420 nM.

For the compound `CC(=O)O[C@@H]1C[C@H]2C(C)(C)C(=O)C=C[C@]2(C)[C@H]2CC[C@@]3(C)[C@H](c4ccoc4)OC(=O)[C@H]4O[C@]43[C@@]21C`, the result (in [2]; with LNCaP [7]) was inactive. Moreover, the outcome in assay [6] and in assay [9] was Active. For the same compound, in assay [8], the Activity entry was “Dose-dependent effect”.

On to `O=C(O)CCc1nn(Cc2ccc(Cl)cc2Cl)c2cc(C(F)(F)F)ccc12`, for which the result (in assay [2]; with LNCaP [7]) was inactive. In addition, the outcome in assay [6] and in assay [9] was Active. For the same compound, the Activity result in [8] is “Dose-dependent effect”.

As to `CO[C@@H]1[C@@H](OC(=O)c2ccc(C)[nH]2)[C@@H](O)[C@@H](Oc2ccc3c(O)c(NC(=O)c4c[nH]c(C(=O)Nc5c(O)c6ccc(O[C@H]7OC(C)(C)[C@H](OC)[C@@H](OC(=O)c8ccc(C)[nH]8)[C@H]7O)c(C)c6oc5=O)c4C)c(=O)oc3c2C)OC1(C)C`, the result in [1] was Active. For the same compound, the outcome (in [2]; in the assay with LNCaP [7]) was inactive.
